Assay results published in ChEMBL document CHEMBL4014350, “Alkoxyurea-Based Histone Deacetylase Inhibitors Increase Cisplatin Potency in Chemoresistant Cancer Cell Lines” (J Med Chem, 2017).

Experiments:
[1] = tested on: A2780; assay: Antiproliferative activity against human A2780 cells measured after 72 hrs by MTT assay; assay type: functional, cell-based; conditions: A2780, 72 h
[2] = tested on: CAL-27; assay: Antiproliferative activity against human CAL27 cells measured after 72 hrs by MTT assay; assay type: functional, cell-based; conditions: CAL-27, 72 h
[3] = tested on: A2780cisR; assay: Antiproliferative activity against human A2780cisR cells measured after 72 hrs by MTT assay; assay type: functional, cell-based
[4] = Antiproliferative activity against human Cal27CisR cells measured after 72 hrs by MTT assay; assay type: functional, cell-based
[5] = Inhibition of HDAC in human A2780 cells using Boc-Lys(epsilon-Ac)-AMC as substrate preincubated for 18 hrs followed by substrate addition measured after 3 hrs by fluorescence assay; assay type: cell-based
[6] = Inhibition of HDAC in human CAL27 cells using Boc-Lys(epsilon-Ac)-AMC as substrate preincubated for 18 hrs followed by substrate addition measured after 3 hrs by fluorescence assay; assay type: cell-based; conditions: CAL-27
[7] = Inhibition of HDAC in human Cal27CisR cells using Boc-Lys(epsilon-Ac)-AMC as substrate preincubated for 18 hrs followed by substrate addition measured after 3 hrs by fluorescence assay; assay type: cell-based
[8] = Inhibition of HDAC in human A2780CisR cells using Boc-Lys(epsilon-Ac)-AMC as substrate preincubated for 18 hrs followed by substrate addition measured after 3 hrs by fluorescence assay; assay type: cell-based
[9] = organism: Homo sapiens; assay: Selectivity ratio of IC50 for HDAC in human A2780 cells to IC50 for HDAC in human A2780CisR cells; assay type: cell-based
[10] = target: Histone deacetylase 1 (Homo sapiens, UniProt Q13547); assay: Inhibition of recombinant full length human C-terminal FLAG/His-tagged HDAC1 expressed in baculovirus infected sf9 cells using Z-(Ac)Lys-AMC as substrate measured after 90 mins by fluorescence assay
Sequence of Histone deacetylase 1 (Q13547 whole entry): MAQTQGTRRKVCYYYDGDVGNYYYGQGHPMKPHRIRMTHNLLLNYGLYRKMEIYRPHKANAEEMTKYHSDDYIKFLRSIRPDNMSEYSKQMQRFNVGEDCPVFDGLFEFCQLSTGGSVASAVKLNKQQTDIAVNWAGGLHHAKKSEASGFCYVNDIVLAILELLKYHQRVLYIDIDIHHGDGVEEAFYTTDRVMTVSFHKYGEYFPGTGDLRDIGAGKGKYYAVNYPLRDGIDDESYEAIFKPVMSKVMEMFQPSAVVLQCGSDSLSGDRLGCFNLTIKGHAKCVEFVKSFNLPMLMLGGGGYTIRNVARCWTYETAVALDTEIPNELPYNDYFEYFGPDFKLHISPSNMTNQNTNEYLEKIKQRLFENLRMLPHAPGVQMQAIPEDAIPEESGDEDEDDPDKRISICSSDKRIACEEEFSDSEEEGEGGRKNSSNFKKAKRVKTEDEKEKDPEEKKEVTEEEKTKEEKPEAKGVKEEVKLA

[11] = target: T1, Protein deacetylase HDAC6 (Homo sapiens, UniProt Q9UBN7); assay: Inhibition of full length human recombinant N-terminal GST-tagged HDAC6 expressed in baculovirus infected sf9 cells Z-(Ac)Lys-AMC as substrate measured after 90 mins by fluorescence assay
T1 sequence (Q9UBN7 whole entry): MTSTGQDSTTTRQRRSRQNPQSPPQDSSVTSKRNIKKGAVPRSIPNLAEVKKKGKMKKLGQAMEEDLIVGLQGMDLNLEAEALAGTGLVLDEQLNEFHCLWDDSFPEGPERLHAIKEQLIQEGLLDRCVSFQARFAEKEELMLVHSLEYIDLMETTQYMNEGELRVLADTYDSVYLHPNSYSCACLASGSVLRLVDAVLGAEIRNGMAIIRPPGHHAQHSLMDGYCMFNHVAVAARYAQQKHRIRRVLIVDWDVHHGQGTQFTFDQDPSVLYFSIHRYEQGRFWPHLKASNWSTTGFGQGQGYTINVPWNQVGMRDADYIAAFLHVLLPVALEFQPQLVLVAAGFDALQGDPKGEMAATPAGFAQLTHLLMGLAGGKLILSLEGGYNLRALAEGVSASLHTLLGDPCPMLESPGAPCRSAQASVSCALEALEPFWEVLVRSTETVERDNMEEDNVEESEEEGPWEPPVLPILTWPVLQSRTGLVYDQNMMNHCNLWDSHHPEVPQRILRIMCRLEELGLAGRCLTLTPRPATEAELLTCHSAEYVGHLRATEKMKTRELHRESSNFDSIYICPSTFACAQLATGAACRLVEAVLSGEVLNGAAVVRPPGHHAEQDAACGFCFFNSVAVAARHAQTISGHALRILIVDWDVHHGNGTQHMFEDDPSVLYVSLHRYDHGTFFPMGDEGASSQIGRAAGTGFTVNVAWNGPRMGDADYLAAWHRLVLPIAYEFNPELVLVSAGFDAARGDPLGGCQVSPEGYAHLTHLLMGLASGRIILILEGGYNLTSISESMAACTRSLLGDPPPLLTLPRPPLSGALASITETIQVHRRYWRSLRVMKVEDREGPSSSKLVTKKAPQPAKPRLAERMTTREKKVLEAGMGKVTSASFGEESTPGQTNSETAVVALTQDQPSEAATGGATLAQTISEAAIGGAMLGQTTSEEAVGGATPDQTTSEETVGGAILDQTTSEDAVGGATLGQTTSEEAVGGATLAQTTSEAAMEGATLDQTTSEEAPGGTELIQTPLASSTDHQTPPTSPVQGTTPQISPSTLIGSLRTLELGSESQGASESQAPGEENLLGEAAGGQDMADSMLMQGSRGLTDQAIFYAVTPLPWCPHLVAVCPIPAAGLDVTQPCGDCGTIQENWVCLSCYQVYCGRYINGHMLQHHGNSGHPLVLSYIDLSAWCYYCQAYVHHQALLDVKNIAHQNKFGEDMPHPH

[12] = target: T2, Histone deacetylase 8 (Homo sapiens, UniProt Q9BY41); assay: Inhibition of human HDAC8 using Z-L-Lys(epsilon-trifluoroacetyl)-AMC as substrate measured after 90 mins by fluorescence assay
T2 sequence (Q9BY41 whole entry): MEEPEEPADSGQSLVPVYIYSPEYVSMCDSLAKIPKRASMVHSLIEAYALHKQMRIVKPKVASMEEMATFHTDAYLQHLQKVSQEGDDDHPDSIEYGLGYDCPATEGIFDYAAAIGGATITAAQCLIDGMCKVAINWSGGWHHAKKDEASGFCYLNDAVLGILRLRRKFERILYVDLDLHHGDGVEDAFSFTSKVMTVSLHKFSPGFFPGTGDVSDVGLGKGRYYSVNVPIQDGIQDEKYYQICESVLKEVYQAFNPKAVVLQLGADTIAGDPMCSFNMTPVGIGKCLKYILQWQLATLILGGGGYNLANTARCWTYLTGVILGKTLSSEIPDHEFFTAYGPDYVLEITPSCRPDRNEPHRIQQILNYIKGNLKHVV

[13] = target: Histone deacetylase 4 (Homo sapiens, UniProt P56524); assay: Inhibition of recombinant human N-terminal GST-tagged/C-terminal His-tagged HDAC4 expressed in insect cells using Boc-K(Ac)-AMC as substrate by fluorescence assay
Sequence of Histone deacetylase 4 (P56524 whole entry): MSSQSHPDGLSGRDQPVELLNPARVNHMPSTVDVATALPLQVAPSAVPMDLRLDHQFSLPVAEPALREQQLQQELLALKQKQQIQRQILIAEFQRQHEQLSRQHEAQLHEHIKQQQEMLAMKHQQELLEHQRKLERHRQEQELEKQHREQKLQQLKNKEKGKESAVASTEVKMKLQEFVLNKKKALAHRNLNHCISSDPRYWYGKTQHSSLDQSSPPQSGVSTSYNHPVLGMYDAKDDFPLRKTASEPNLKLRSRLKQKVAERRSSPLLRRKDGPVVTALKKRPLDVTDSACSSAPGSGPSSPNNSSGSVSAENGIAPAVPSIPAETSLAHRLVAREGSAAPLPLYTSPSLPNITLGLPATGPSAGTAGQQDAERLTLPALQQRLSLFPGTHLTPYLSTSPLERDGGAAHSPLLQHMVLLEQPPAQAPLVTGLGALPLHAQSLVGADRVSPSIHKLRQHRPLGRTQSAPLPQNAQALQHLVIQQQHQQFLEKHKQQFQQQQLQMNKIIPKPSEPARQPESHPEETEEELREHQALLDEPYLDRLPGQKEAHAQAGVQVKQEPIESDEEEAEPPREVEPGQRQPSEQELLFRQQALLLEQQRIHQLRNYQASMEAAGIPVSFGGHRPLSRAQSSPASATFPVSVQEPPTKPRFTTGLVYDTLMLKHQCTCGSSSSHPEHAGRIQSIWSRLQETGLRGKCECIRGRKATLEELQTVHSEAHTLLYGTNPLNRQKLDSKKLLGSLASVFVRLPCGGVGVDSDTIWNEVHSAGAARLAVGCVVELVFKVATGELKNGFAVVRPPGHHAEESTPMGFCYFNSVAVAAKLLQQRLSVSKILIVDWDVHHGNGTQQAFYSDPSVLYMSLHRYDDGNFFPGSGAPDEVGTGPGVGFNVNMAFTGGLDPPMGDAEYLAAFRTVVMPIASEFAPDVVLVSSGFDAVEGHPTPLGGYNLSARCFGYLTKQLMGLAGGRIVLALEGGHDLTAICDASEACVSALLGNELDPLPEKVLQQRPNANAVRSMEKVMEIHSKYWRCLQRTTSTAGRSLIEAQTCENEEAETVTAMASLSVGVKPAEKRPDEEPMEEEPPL

[14] = tested on: CAL-27; assay: Potentiation of cisplatin-induced cytotoxicity against human CAL27 cells assessed as decrease in cell viability at 10 uM preincubated for 48 hrs followed by cisplatin treatment measured after 72 hrs by MTT assay relative to cisplatin alone; assay type: functional
In short: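 Cells were preincubated 48 h with HDAC inhibitor, then cisplatin was added over a concentration range for 72 h, with MTT read-out. Shift factor is cisplatin-alone IC50 divided by combination IC50. Data are mean ± SEM of pooled data from at least three independent experiments, each in triplicate. Significance was by t test (p < 0.05).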

Compound	IC50 [1]	IC50 [2]	IC50 [3]	IC50 [4]	IC50 [5]	IC50 [6]	IC50 [7]	IC50 [8]	Ratio IC50 [9]	IC50 [10]	IC50 [11]	IC50 [12]	IC50 [13]	fold change (FC) [14]
COc1cc(NC(=O)NOCCCCCC(=O)NO)c2nc(OC(C)C)cc(C)c2c1Oc1cccc(C(F)(F)F)c1	1700 nM	3900 nM	3600 nM	2900 nM	149000 nM	107000 nM	56000 nM	–	–	–	–	–	–	–
Cc1ccc2cccc(NC(=O)NOCCCCCC(=O)NO)c2n1	4300 nM	2200 nM	1300 nM	4700 nM	3300 nM	3400 nM	2800 nM	1700 nM	2 to 3.4	–	–	–	–	–
O=C(CCCCCONC(=O)Nc1ccc2ncccc2c1)NO	27300 nM	5800 nM	10500 nM	7600 nM	2400 nM	1400 nM	1100 nM	2000 nM	–	–	–	–	–	–
O=C(CCCCCONC(=O)Nc1ccc2ccccc2c1)NO	1400 nM	1700 nM	1600 nM	2300 nM	5100 nM	1000 nM	1000 nM	1600 nM	2 to 3.4	–	–	–	–	–
O=C(CCCCCONC(=O)Nc1cccc2ccccc12)NO	–	1600 nM	7900 nM	3900 nM	1100 nM	1100 nM	1000 nM	900 nM	–	–	–	–	–	–
O=C(CCCCCONC(=O)Nc1cnc2ccccc2c1)NO	–	3000 nM	11600 nM	5400 nM	1100 nM	1300 nM	1300 nM	900 nM	–	189 nM	51.7 nM	11200 nM	> 10000 nM	–
O=C(CCCCCONC(=O)Nc1cccc2cccnc12)NO	3000 nM	1100 nM	1000 nM	2200 nM	2100 nM	900 nM	900 nM	900 nM	2 to 3.4	–	–	–	–	–
CN1CCc2c(c3ccccc3n2Cc2ccc(C(=O)NO)cc2)C1 [TUBASTATIN A]	–	4600 nM	–	10800 nM	–	16100 nM	12100 nM	–	–	–	–	–	–	1.1
CN(O)C(=O)CCCCCONC(=O)Nc1cccc2ccccc12	46800 nM	43700 nM	44200 nM	65800 nM	–	190000 nM	204000 nM	–	–	–	–	–	–	–
O=C(CCCCCCC(=O)Nc1ccccc1)NO [VORINOSTAT]	–	–	–	–	1680 nM	–	–	–	–	–	–	–	–	–
